Measured values reported in ChEMBL document CHEMBL1125112, “Antitumor imidazotetrazines. 20. Preparation of the 8-acid derivative of mitozolomide and its utility in the preparation of active antitumor agents” (1990).

Columns and labels:
Type in all cases: functional
L1210 [1] = assay: In vivo antitumor activity against the L1210 leukemia cell line in mouse species B6D2F1 after peroral administration (inoculum cells-10E5,iv) at the dose of 200 mg/kg; conditions: route oral
L1210 [2] = assay: In vivo antitumor activity against the L1210 leukemia cell line in mouse species B6D2F1 after peroral administration (inoculum cells-10E5,iv) at the dose of 100 mg/kg; conditions: route oral
L1210 [3] = assay: In vivo antitumor activity against the L1210 leukemia cell line in mouse species B6D2F1 after peroral administration (inoculum cells-10E5,iv) at the dose of 100 mg/kg on 7th day; conditions: route oral
In short: (§1)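 B6D2F1 mice were inoculated with 10^5 L1210 leukemia cells, ip or iv as the line states. Compound was given orally as a suspension in 1% (carboxymethyl)cellulose in water, dosed on day 1 or 3, over 28–39 days. T/C% = mean death day of treated/mean death day of controls. Survivors to the end were counted in groups of 7–8.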

L1210 [4] = assay: In vivo antitumor activity against the L1210 leukemia cell line in mouse species B6D2F1 after peroral administration (inoculum cells-10E5,iv) at the dose of 200 mg/kg on 7th day; conditions: route oral; in short: as §1
L1210 [5] = assay: In vivo antitumor activity against the L1210 leukemia cell line in mouse species B6D2F1 after peroral administration (inoculum cells-10E5,iv) at the dose of 50 mg/kg; conditions: route oral
L1210 [6] = assay: In vivo antitumor activity against the L1210 leukemia cell line in mouse species B6D2F1 after peroral administration (inoculum cells-10E5,iv) at the dose of 50 mg/kg on 7th day; conditions: route oral; in short: as §1
L1210 [7] = assay: In vivo antitumor activity against the L1210 leukemia cell line in mouse species B6D2F1 after peroral administration (inoculum cells-10E5,ip at the dose of 160 mg/kg; conditions: route oral
L1210 [8] = assay: In vivo antitumor activity against the L1210 leukemia cell line in mouse species B6D2F1 after peroral administration (inoculum cells-10E5,ip) at the dose of 320 mg/kg; conditions: route oral
L1210 [9] = assay: In vivo antitumor activity against the L1210 leukemia cell line in mouse species B6D2F1 after peroral administration (inoculum cells-10E5,ip) at the dose of 40 mg/kg; conditions: route oral
L1210 [10] = assay: In vivo antitumor activity against the L1210 leukemia cell line in mouse species B6D2F1 after peroral administration (inoculum cells-10E5,ip) at the dose of 80 mg/kg; conditions: route oral
L1210 [11] = assay: In vivo antitumor activity against the L1210 leukemia cell line in mouse species B6D2F1 after peroral administration (inoculum cells-10E5,ip)at the dose of 320 mg/kg on 7th day; conditions: route oral; in short: as §1
L1210 [12] = assay: In vivo antitumor activity against the L1210 leukemia cell line in mouse species B6D2F1 after peroral administration (inoculum cells-10E5,ip) at the dose of 80 mg/kg on 8th day; conditions: route oral; in short: as §1
L1210 [13] = assay: In vivo antitumor activity against the L1210 leukemia cell line in mouse species B6D2F1 after peroral administration (inoculum cells-10E5,ip) at the dose of 160 mg/kg on 8th day; conditions: route oral; in short: as §1
L1210 [14] = assay: In vivo antitumor activity against the L1210 leukemia cell line in mouse species B6D2F1 after peroral administration (inoculum cells-10E5,ip) at the dose of 40 mg/kg on 8th day; conditions: route oral; in short: as §1
TLX-5 [15] = assay: (§2) In vivo antitumor activity against the TLX5 lymphoma cell line in mouse species CBA/CA after intraperitoneal administration (inoculum cells-2x10E5,sc) at the dose of 160 mg/kg on 5th day
In short: (§3)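 CBA/CA mice were inoculated with 2 × 10^5 TLX5 lymphoma cells. Drug given intraperitoneally in 10% Me2SO in arachis oil, 5 mice per dose, and the experiment lasted 60 days. Survivors at 60 days were recorded. T/C % = mean death day of treated animals / mean death day of control animals.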

TLX-5 [16] = assay: (§4) In vivo antitumor activity against the TLX5 lymphoma cell line in mouse species CBA/CA after intraperitoneal administration (inoculum cells-2x10E5,sc) at the dose of 20 mg/kg; in short: as §3
TLX-5 [17] = assay: In vivo antitumor activity against the TLX5 lymphoma cell line in mouse species CBA/CA after intraperitoneal administration (inoculum cells-2x10E5,sc) at the dose of 320 mg/kg; in short: as §3
TLX-5 [18] = assay: In vivo antitumor activity against the TLX5 lymphoma cell line in mouse species CBA/CA after intraperitoneal administration (inoculum cells-2x10E5,sc) at the dose of 40 mg/kg; in short: as §3
TLX-5 [19] = assay: In vivo antitumor activity against the TLX5 lymphoma cell line in mouse species CBA/CA after intraperitoneal administration (inoculum cells-2x10E5,sc) at the dose of 80 mg/kg; in short: as §3
TLX-5 [20] = assay: (§5) In vivo antitumor activity against the TLX5 lymphoma cell line in mouse species CBA/CA after intraperitoneal administration (inoculum cells-2x10E5,sc) at the dose of 160 mg/kg
In short: (§6)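 CBA/CA mice were implanted sc with 2 × 10^5 TLX5 lymphoma cells. Compound was given ip on day 3 in 10% Me2SO in arachis oil, over 60 days, in groups of 5. T/C% = mean death day of treated/mean death day of controls. Survivors to day 60 were counted.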

TLX-5 [21] = assay: In vivo antitumor activity against the TLX5 lymphoma cell line in mouse species CBA/CA after intraperitoneal administration (inoculum cells-2x10E5,sc) at the dose of 20 mg/kg on 5th day
TLX-5 [22] = assay: In vivo antitumor activity against the TLX5 lymphoma cell line in mouse species CBA/CA after intraperitoneal administration (inoculum cells-2x10E5,sc) at the dose of 320 mg/kg on 5th day
TLX-5 [23] = assay: In vivo antitumor activity against the TLX5 lymphoma cell line in mouse species CBA/CA after intraperitoneal administration (inoculum cells-2x10E5,sc) at the dose of 40 mg/kg on 5th day
TLX-5 [24] = assay: In vivo antitumor activity against the TLX5 lymphoma cell line in mouse species CBA/CA after intraperitoneal administration (inoculum cells-2x10E5,sc) at the dose of 80 mg/kg on 5th day
TLX-5 [25] = assay: In vivo antitumor activity against the TLX5 lymphoma cell line in mouse species CBA/CA after intraperitoneal administration (inoculum cells-2x10E5,sc) at the dose of 10 mg/kg
TLX-5 [26] = assay: In vivo antitumor activity against the TLX5 lymphoma cell line in mouse species CBA/CA after intraperitoneal administration (inoculum cells-2x10E5,sc) at the dose of 10 mg/kg on 5th day
TLX-5 [27] = assay: as §2; remark: listed apart in the source
TLX-5 [28] = assay: as §5; in short: as §3; remark: listed apart in the source
TLX-5 [29] = assay: In vivo antitumor activity against the TLX5 lymphoma cell line in mouse species CBA/CA after intraperitoneal administration (inoculum cells-2x10E5,sc) at the dose of 640 mg/kg; in short: as §3
TLX-5 [30] = assay: In vivo antitumor activity against the TLX5 lymphoma cell line in mouse species CBA/CA after intraperitoneal administration (inoculum cells-2x10E5,sc) at the dose of 640 mg/kg on 5th day
L1210 [31] = assay: In vivo antitumor activity against the L1210 leukemia cell line in mouse species B6D2F1 after peroral administration (inoculum cells-10E5,iv) at the dose of 10 mg/kg on 7th day; conditions: route oral
L1210 [32] = assay: In vivo antitumor activity against the L1210 leukemia cell line in mouse species B6D2F1 after peroral administration (inoculum cells-10E5,iv) at the dose of 5 mg/kg on 7th day; conditions: route oral
TLX-5 [33] = assay: as §4; in short: as §6; remark: listed apart in the source
TLX-5 [34] = assay: In vivo antitumor activity against the TLX5 lymphoma cell line in mouse species CBA/CA after intraperitoneal administration (inoculum cells-2x10E5,sc) at the dose of 5 mg/kg on 5th day
L1210 [35] = assay: In vivo antitumor activity against the L1210 leukemia cell line in mouse species B6D2F1 after peroral administration (inoculum cells-10E5,iv) at the dose of 20 mg/kg on 7th day; conditions: route oral; in short: as §1

SMILES | T/C (TLX-5 [16]) [%] | T/C (TLX-5 [17]) [%] | T/C (TLX-5 [18]) [%] | T/C (TLX-5 [19]) [%] | Survivors (TLX-5 [21]) | Survivors (TLX-5 [22]) | Survivors (TLX-5 [23]) | Survivors (TLX-5 [24]) | Survivors (TLX-5 [27]) | other results
O=C(NO)c1ncn2c(=O)n(CCCl)nnc12 |  |  |  |  |  |  |  |  |  | T/C (L1210 [1]): 218%; T/C (L1210 [2]): 187%; Survivors (L1210 [3]): 0; Survivors (L1210 [4]): 0
O=C(NOCc1ccccc1)c1ncn2c(=O)n(CCCl)nnc12 |  |  |  |  |  |  |  |  |  | T/C (L1210 [1]): 98%; T/C (L1210 [2]): 98%; T/C (L1210 [5]): 98%; Survivors (L1210 [3]): 0; Survivors (L1210 [4]): 0; Survivors (L1210 [6]): 0
O=C(O)c1ncn2c(=O)n(CCCl)nnc12 | 102 | 223 | 103 | 106 | 0 | 0 | 0 | 0 |  | T/C (L1210 [7]): 107%; T/C (L1210 [8]): 106%; T/C (L1210 [9]): 102%; T/C (L1210 [10]): 101%; Survivors (L1210 [11]): 0; Survivors (L1210 [12]): 0; Survivors (L1210 [13]): 0; Survivors (L1210 [14]): 0; T/C (TLX-5 [15]): 108%; Survivors (TLX-5 [20]): 0
[N-]=[N+]=NC(=O)c1ncn2c(=O)n(CCCl)nnc12 | 97 |  | 96 | 106 | 0 |  | 0 | 0 | 0 | T/C (TLX-5 [25]): 101%; Survivors (TLX-5 [26]): 0
COC(=O)c1ncn2c(=O)n(CCCl)nnc12 | 106 | 140 | 110 | 110 | 0 | 0 | 0 | 0 | 0 | T/C (TLX-5 [28]): 123%
CCOC(=O)CNC(=O)c1ncn2c(=O)n(CCCl)nnc12 |  | 114 |  | 96 |  | 0 |  | 0 | 0 | T/C (TLX-5 [28]): 105%; T/C (TLX-5 [29]): 139%; Survivors (TLX-5 [30]): 0
O=C(Nc1ccccc1)c1ncn2c(=O)n(CCCl)nnc12 |  |  |  |  | 0 | 0 | 0 | 0 | 0 | 
NC(=O)c1ncn2c(=O)n(CCCl)nnc12 [MITOZOLOMIDE] |  |  |  |  |  |  |  |  |  | Survivors (L1210 [31]): 0; Survivors (L1210 [32]): 0; Survivors (TLX-5 [26]): 0; Survivors (TLX-5 [33]): 0; Survivors (TLX-5 [34]): 0; Survivors (L1210 [35]): 0
